Screening results: PubChem BioAssay, several laboratories
ABCG2 inh – inhibitors of human ABCG2 transporter, ABCB1 counter-screen; Q9UNQ0; IgMXP3 cells, JC-1 efflux, flow cytometry; inhibition, % at 6.6 µM; hit rate 0.1% among 190,000;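 active = inhibition above 80%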;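 note: 0% = DMSO and 100% = nicardipine control wells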
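Measure – % inhibition of efflux relative to nicardipine and DMSO · Test system – ABCG2 IgMXP3 and barcoded ABCB1 CCRF-Adr cell mix · Control set – nicardipine as high control, DMSO as low control · Compound – one concentration, 6.6 µM final · Signal – flow cytometry of retained JC-1 fluorescence · Timing – 10 min exposure at 25 °C with rotation, no wash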
Calb biofilm kill – mixture kills Candida albicans biofilm cells; C. albicans biofilm persisters + clotrimazole, fluorescence viability; primary screen in compound mixtures of four per well; inhibition, % at 7.6 µM; hit rate 0.02% among 120,000;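 active = inhibition above 30.3% in the primary screen of four-compound pools, then above 30% when the compound was retested; inconclusive = passed the primary limit but could not be retested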;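 note: compounds exposed to preformed 24 h biofilms for 48 h; 0% = untreated biofilm control and 100% = clotrimazole plus chlorhexidine kill blank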
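Test system: C. albicans biofilms. Buffer or medium: RPMI/MOPS medium, pH 7.0. Timing: 48 h compound exposure at 37 °C. Technique: Alamar Blue fluorescence. Evaluation: percent inhibition of biofilm viability.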
ABCB1 inh – inhibitors of human ABCB1 transporter, ABCG2 counter-screen; P08183; CCRF-Adr cells, JC-1 efflux, flow cytometry; inhibition, % at 6.6 µM; hit rate 0.067% among 190,000; AID 1326; in the data active = inhibition above about 40%;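 note: 0% = vehicle and 100% = reference inhibitor; higher value means more JC-1 retained so stronger ABCB1 efflux block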
TRPN1 ag – zebrafish TRPN1 (NompC) channel agonism | HEK293 zebrafish TRPN1-YFP, Fluo-8 calcium fluorescence; 100% = response to 87 µM carbachol | activation, % at 3 µM | hit rate 0.18% among 220,000;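 active = activation above its plate's cutoff, the mean activation of test wells on that plate plus 3 SD, cut at about 19% in these data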;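 note: 0% = DMSO alone and 100% = 87 µM carbachol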
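Material: zebrafish TRPN1-YFP in HEK293 cells; Doses: single test compound dose, 3 µM nominal, 0.3% DMSO; Timing: dye loading 1 h at 37 °C, then 30 min room temperature; Technique: intracellular calcium fluorescence with Fluo-8; Benchmarks: high carbachol 87 µM, low DMSO alone.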
TRPML3 ag – agonists of human TRPML3 channel | Q8TDD5 | HEK293 TRPML3-YFP, Fluo-8 calcium fluorescence; 100% = the carbachol control signal | activation, % at 3 µM | hit rate 0.29% among 220,000 | AID 1448;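 active = activation above its plate's cutoff, the mean activation of the plate's test wells plus 3 SD, cut at about 12% in these data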;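 note: 0% = DMSO only wells and 100% = carbachol wells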
Target sequence (Q8TDD5 whole entry, looked up): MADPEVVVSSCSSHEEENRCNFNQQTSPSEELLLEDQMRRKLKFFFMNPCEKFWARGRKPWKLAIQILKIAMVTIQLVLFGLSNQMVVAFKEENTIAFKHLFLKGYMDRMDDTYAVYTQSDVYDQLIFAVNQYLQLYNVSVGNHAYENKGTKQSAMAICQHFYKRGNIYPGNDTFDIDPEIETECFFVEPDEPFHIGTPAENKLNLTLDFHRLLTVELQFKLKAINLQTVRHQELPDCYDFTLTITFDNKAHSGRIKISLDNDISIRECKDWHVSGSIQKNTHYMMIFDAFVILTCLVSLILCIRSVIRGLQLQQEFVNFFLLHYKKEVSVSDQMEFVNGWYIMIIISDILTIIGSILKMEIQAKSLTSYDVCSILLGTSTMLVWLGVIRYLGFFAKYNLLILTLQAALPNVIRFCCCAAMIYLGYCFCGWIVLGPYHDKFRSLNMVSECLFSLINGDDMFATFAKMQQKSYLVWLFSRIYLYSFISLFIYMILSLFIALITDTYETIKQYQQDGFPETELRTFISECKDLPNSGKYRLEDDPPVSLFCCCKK
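Test system: HEK293 cells stably carrying human TRPML3-YFP; Doses: single dose, 3 µM final nominal compound, 0.3% DMSO final; Schedule: dye loading 1 h 37 °C then 30 min ambient, 125 s read; Technique: Fluo-8 calcium fluorescence; Benchmarks: high control carbachol 87 µM, low control DMSO.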
ROMK mod – modulators of human ROMK potassium channel; P48048; Tet-inducible ROMK, thallium flux fluorescence; actives lie on both sides; B-score at 10 µM; hit rate 2% among 130,000; AID 1918;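 active = signal ratio slope over the read window, or its plate-corrected B-score, at least 3 SD from the plate mean, either direction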;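 note: B-score of the F/F0 ratio slope over 7 to 12 s after thallium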
ROMK hit retest – human ROMK channel modulation, retest confirmation; shares compounds with ROMK mod; ROMK thallium flux, fluorescence ratio; hits give low values; normalized thallium flux (F/F0 slope) at 10 µM; hit rate 54% among 3,000;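 active = Flux at 10 µM at least 3 SD below or above vehicle control mean in one or both replicates; inconclusive = no clear call, values can overlap the other calls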
* = called active by the depositor; ? = inconclusive; · = no result given. The full list was thinned out, with hits kept by preference.

SMILES | ABCG2 inh | Calb biofilm kill | ABCB1 inh | TRPN1 ag | TRPML3 ag | ROMK mod | ROMK hit retest
CCCCCCCN1N=C(C)C(C(=O)c2ccccc2)C1=O (centres undefined) | 2.2 | · | 0.7 | -1.3 | 0.3 | 0.952 | ·
Cc1c(C(=O)O)oc2c1/C(=N\O)CCC2 | 4.8 | 13.2 | 0.8 | -0.9 | 0.9 | · | ·
CC1(C)Oc2ccc(C(=O)N3CCCC3)cc2N(CC(=O)NCc2ccccc2)C1=O | 0.4 | · | 0.1 | -1.3 | 0.2 | 0.592 | ·
Cc1cc(C)n(CC(=O)O)c(=O)c1[N+](=O)[O-] | -1.9 | -1.9 | -0.8 | -1.2 | 0.5 | 0.0266 | ·
Cc1cc(C=C2C(=O)c3ccccc3C2=O)c(C)n1-c1ccc(Cl)cc1 | 4.1 | · | 1.1 | 3.4 | 0.6 | · | ·
Cc1ccc(C(=O)NC(C)C(c2cccs2)N2CCCC2)s1 (centres undefined) | 4.5 | 16.5 | 0.2 | -0.4 | 0.3 | -3.56* | 0.0719
Cc1ccc(Cl)cc1N1CCN(S(=O)(=O)c2cccc(S(=O)(=O)N3CCCC3)c2)CC1 | 0.8 | · | 0.4 | 0.8 | 0.1 | -3.26* | 0.0702
C=CCN(c1ccccc1C(=O)O)S(=O)(=O)c1ccc(C)cc1 | 0.4 | 15.0 | -0.1 | 0.2 | 0.8 | 1.17 | ·
Cc1cc(Cl)c(OCCCNCc2ccccc2)c(Br)c1 | 15.7 | · | 5.3 | -1.0 | 0.8 | -5.18* | 0.0529*
O=S1(=O)CCC(N=Cc2cc(Br)ccc2O)C1 (centres undefined) | 1.7 | · | 0.0 | 0.8 | 0.1 | 1.65 | 0.102*
CCOC(=O)C1=C(Cc2ccc(OC)cc2)C(=O)c2ccccc2C1=O | -0.6 | · | 0.3 | 2.8 | 1.6 | · | ·
COc1ccc(N(CC(=O)Nc2ccccc2C(N)=O)S(=O)(=O)c2ccc(C)c([N+](=O)[O-])c2)cc1 | 0.1 | 9.2 | 0.0 | -0.2 | -0.3 | 0.313 | 0.0665*
CCOc1ccccc1CN1CCN(C2CCSCC2)CC1CCO (centres undefined) | 0.8 | 11.6 | 0.2 | 0.1 | 0.7 | 0.0364 | ·
Cc1c(CCOC(=O)C23CC4CC(CC(C)(C4)C2)C3)sc[n+]1CC(=O)c1ccccc1 | 1.9 | 23.4 | 1.3 | -1.4 | 0.4 | -5.88* | 0.0599*
Cn1cc(/C=C2\SC(=S)N(NC(=O)c3cccc(Cl)c3)C2=O)c2ccccc21 | · | 20.4 | · | 3.2 | 0.9 | · | ·
Cc1c(CCOC(=O)CC23CC4CC(CC(C)(C4)C2)C3)sc[n+]1CC(=O)c1ccccc1 | 0.5 | 28.7 | 0.3 | -1.0 | 0.3 | -4.09* | 0.0474*
CC(C)N(CC#CCC(O)(c1ccccc1)c1ccccc1)C(C)C | 12.2 | 14.0 | 0.7 | -0.2 | 0.7 | 0.0334 | ·
CC1CCN(CCCNC(=O)c2ccc3c(=O)n(Cc4ccc(Cl)cc4)c(=S)[nH]c3c2)CC1 | 0.0 | 8.4 | 0.1 | 3.4 | 2.1 | -2.67* | 0.061*
COc1ccc(C)cc1N1C(=N)/C(=C2/Nc3ccccc3S2)C(c2ccccc2)C1=O (centres undefined) | -14.6 | 18.5 | 2.2 | 2.1 | 1.3 | -0.108 | ·
COc1ccc(C(C[N+](=O)[O-])c2c(-c3ccccc3)cc3ccccn23)cc1OC (centres undefined) | 2.3 | · | 0.6 | -0.1 | 0.4 | -3.72* | 0.0641*
COc1ccc(CCNC(=O)C2CCN(Cc3nc(-c4ccccc4F)oc3C)CC2)cc1OC | -1.1 | · | -0.5 | -0.3 | -0.4 | -1.59 | ·
CC(C)(C)NC(=S)NNC(=O)c1cccc(Br)c1 | 2.5 | 7.3 | 0.4 | 0.3 | -0.8 | -0.941 | ·
O=C1c2ccccc2C(Nc2ccc3c(c2)OCCO3)N1Cc1ccccc1 (centres undefined) | 2.1 | · | 1.1 | · | · | · | 0.0776
O=C(Cn1c(C(=O)NCc2ccco2)cc2sccc21)c1ccccc1 | 3.3 | · | 0.6 | -1.2 | -0.8 | · | 0.0852
CCC1CCCCN1C(=O)c1sc2nc(C)nc(N(CC)CC)c2c1C (centres undefined) | 2.3 | 1.7 | 0.7 | -2.0 | 3.4 | -3.69* | 0.0585*
SMILES | ABCG2 inh | Calb biofilm kill | ABCB1 inh | TRPN1 ag | TRPML3 ag | ROMK mod | ROMK hit retest
Cc1ccc(C)c(OCC(O)CN2CCC(CN3C(=O)c4cccc5cccc(c45)C3=O)CC2)c1 (centres undefined) | 2.6 | 5.9 | 6.0 | -1.0 | 0.9 | -4.72* | ?
c1ccc(Nc2ccc3c4c(cccc24)CC3)cc1 | -1.4 | 2.5 | -1.1 | -0.7 | 0.0 | · | ·
COC(=O)CCCCCCCC(=O)Nc1nnc(C(F)(F)F)s1 | · | 0.9 | · | 1.6 | -0.8 | · | ·
COc1ccc([N+](=O)[O-])cc1NC(=O)c1ccc(C)o1 | 37.0 | 14.8 | 1.6 | -0.1 | 0.4 | · | ·
Cc1cccc(-c2nc(CN3CCCC(C(=O)NC4CCCCC4)C3)c(C)o2)c1 (centres undefined) | 3.8 | · | 4.4 | -0.6 | -0.1 | -2.46* | 0.0664*
Cc1cc(C)nc(SCc2ccc(C(=O)N/N=C/c3ccccn3)cc2)n1 | -0.3 | 2.9 | -0.2 | 1.5 | 0.9 | -13* | 0.085
N#CC(C#N)=C1C=CC=CN1/C(=C\c1ccccc1Cl)C(=O)c1ccccc1 | 33.7 | 22.6 | 10.3 | -1.6 | 0.6 | -5.58* | 0.0411*
CC(C(=O)N1CCN(C)CC1)N1C(=O)c2ccccc2C1=O (centres undefined) | 4.3 | · | 0.4 | -0.3 | 0.2 | · | ·
CC(C)C(=O)N1CCC(c2nc(-c3ccc(S(=O)(=O)N4CCN(C)CC4)cc3)no2)CC1 | 0.9 | 0.4 | 0.5 | 1.4 | 1.3 | 0.0445 | 0.0903
COc1ccc(OC)c(/C=C2\SC(=S)N(C(C(=O)O)c3ccccc3)C2=O)c1 (centres undefined) | · | -0.7 | · | 2.9 | -0.2 | · | 0.0517*
CCOC(=O)c1c(NC(=O)COC(=O)c2ccncc2)sc(C)c1C | 6.5 | 12.1 | 0.6 | -0.7 | -1.2 | -0.431 | ·
C/C(=N/NC(=O)CCc1c(C)n[nH]c1C)c1cccc([N+](=O)[O-])c1 | · | 7.1 | · | 0.6 | 0.2 | · | ·
Fc1ccc(COc2ccc(Br)cc2CNCc2ccncc2)cc1 | 11.8 | · | 3.6 | 0.7 | -1.1 | -2.66* | 0.0628*
Cc1cc(Cl)ccc1OC(C)C(=O)Nc1ccccc1N1CCOCC1 (centres undefined) | 2.7 | · | 1.4 | 46.0* | 176.9* | · | ?
C=CCOc1c(Br)cc(CNc2ccc(NC(=O)C(C)C)c(OC)c2)cc1OCC | 13.7 | 9.8 | 0.8 | -0.5 | -0.1 | 0.689 | ·
CCOc1ccc(CN2CCN(Cc3cc4ccccc4[nH]3)CC2CCO)cc1 (centres undefined) | -3.6 | -9.2 | -1.5 | 4.6 | 1.4 | -0.603 | ·
CCOC(=O)C(NC(C)=O)C(=O)Nc1ccc(C(C)(C)C)cc1 (centres undefined) | -1.3 | 6.2 | -1.4 | -0.4 | 0.9 | 3.47* | 0.0823
CC(=O)c1c(N2CCOCC2)[nH]c(-c2ccccc2)nc1=S | 1.3 | 2.6 | 0.3 | 2.2 | 0.4 | 0.348 | ·
COC(=O)CNc1cccc(C(F)(F)F)c1 | 2.7 | 23.3 | 1.2 | 0.9 | 1.0 | -0.154 | ·
